# Experimental data from ChEMBL document CHEMBL4152188, “Design, synthesis and biological evaluation of C(4) substituted monobactams as antibacterial agents against multidrug-resistant Gram-negative bacteria” (Eur J Med Chem, 2018).
# Key:
# Assay type in all cases: functional
# Klebsiella pneumoniae [1] = experiment: Antibacterial activity against KPC-2 producing Klebsiella pneumoniae isolate 209632 after 18 hrs by CLSI broth microdilution method; settings: isolate 209632, 18 h
# Escherichia coli [2] = experiment: Antibacterial activity against extended-spectrum beta-lactamase producing Escherichia coli isolate 209285 after 18 hrs by CLSI broth microdilution method; settings: isolate 209285, 18 h
# Escherichia coli [3] = experiment: Antibacterial activity against extended-spectrum beta-lactamase producing Escherichia coli isolate 106342 after 18 hrs by CLSI broth microdilution method; settings: isolate 106342, 18 h
# Klebsiella pneumoniae [4] = experiment: Antibacterial activity against KPC-2 producing Klebsiella pneumoniae isolate 209735 after 18 hrs by CLSI broth microdilution method; settings: isolate 209735, 18 h
# Klebsiella pneumoniae [5] = experiment: Antibacterial activity against KPC-2 producing Klebsiella pneumoniae isolate 212423 after 18 hrs by CLSI broth microdilution method; settings: isolate 212423, 18 h
# Pseudomonas aeruginosa [6] = experiment: Antibacterial activity against IMP-4 producing Pseudomonas aeruginosa isolate 209321 after 18 hrs in presence of BPL by CLSI broth microdilution method; settings: isolate 209321, 18 h
# Method in brief: (§1)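 CLSI broth microdilution against clinical isolates (ESBL E. coli, KPC-2 MDR K. pneumoniae, IMP-4 MDR P. aeruginosa; five per species). Iron limitation: Mueller-Hinton broth supplemented with 16 mg/liter 2,2'-bipyridyl to complex iron and induce iron uptake systems. Read-out: MIC.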
# Escherichia coli [7] = experiment: Selectivity index, ratio of MIC for against extended-spectrum beta-lactamase producing Escherichia coli isolate 106342 to MIC for extended-spectrum beta-lactamase producing Escherichia coli isolate 106342 in presence of BPL
# Klebsiella pneumoniae [8] = experiment: Antibacterial activity against KPC-2 producing Klebsiella pneumoniae isolate 212229 after 18 hrs by CLSI broth microdilution method; settings: isolate 212229, 18 h
# Klebsiella pneumoniae [9] = experiment: Antibacterial activity against KPC-2 producing Klebsiella pneumoniae isolate 212232 after 18 hrs by CLSI broth microdilution method; settings: isolate 212232, 18 h
# Pseudomonas aeruginosa [10] = experiment: Antibacterial activity against IMP-4 producing Pseudomonas aeruginosa isolate 209321 after 18 hrs by CLSI broth microdilution method; settings: isolate 209321, 18 h
# Pseudomonas aeruginosa [11] = experiment: Antibacterial activity against IMP-4 producing Pseudomonas aeruginosa isolate 212886 after 18 hrs in presence of BPL by CLSI broth microdilution method; settings: isolate 212886, 18 h; method in brief: as §1
# Escherichia coli [12] = experiment: Antibacterial activity against extended-spectrum beta-lactamase producing Escherichia coli isolate 209285 after 18 hrs in presence of BPL by CLSI broth microdilution method; settings: isolate 209285, 18 h; method in brief: as §1
# Escherichia coli [13] = experiment: Selectivity index, ratio of MIC for against extended-spectrum beta-lactamase producing Escherichia coli isolate 212648 to MIC for extended-spectrum beta-lactamase producing Escherichia coli isolate 212648 in presence of BPL
# Escherichia coli [14] = experiment: Antibacterial activity against extended-spectrum beta-lactamase producing Escherichia coli isolate 208687 after 18 hrs in presence of BPL by CLSI broth microdilution method; settings: isolate 208687, 18 h; method in brief: as §1
# Escherichia coli [15] = experiment: Selectivity index, ratio of MIC for against Escherichia coli isolate 210737 to MIC for Escherichia coli isolate 210737 in presence of BPL
# Escherichia coli [16] = experiment: Antibacterial activity against extended-spectrum beta-lactamase producing Escherichia coli isolate 212648 after 18 hrs by CLSI broth microdilution method; settings: isolate 212648, 18 h
# Klebsiella pneumoniae [17] = experiment: Antibacterial activity against KPC-2 producing Klebsiella pneumoniae isolate 212229 after 18 hrs in presence of BPL by CLSI broth microdilution method; settings: isolate 212229, 18 h; method in brief: as §1
# Pseudomonas aeruginosa [18] = experiment: Antibacterial activity against IMP-4 producing Pseudomonas aeruginosa isolate 207272 after 18 hrs in presence of BPL by CLSI broth microdilution method; settings: isolate 207272, 18 h; method in brief: as §1
# Escherichia coli [19] = experiment: Selectivity index, ratio of MIC for against extended-spectrum beta-lactamase producing Escherichia coli isolate 208687 to MIC for extended-spectrum beta-lactamase producing Escherichia coli isolate 208687 in presence of BPL
# Pseudomonas aeruginosa [20] = experiment: Antibacterial activity against IMP-4 producing Pseudomonas aeruginosa isolate 209471 after 18 hrs in presence of BPL by CLSI broth microdilution method; settings: isolate 209471, 18 h; method in brief: as §1
# Pseudomonas aeruginosa [21] = experiment: Antibacterial activity against IMP-4 producing Pseudomonas aeruginosa isolate 208247 after 18 hrs in presence of BPL by CLSI broth microdilution method; settings: isolate 208247, 18 h; method in brief: as §1
# Escherichia coli [22] = experiment: Antibacterial activity against extended-spectrum beta-lactamase producing Escherichia coli isolate 106342 after 18 hrs in presence of BPL by CLSI broth microdilution method; settings: isolate 106342, 18 h; method in brief: as §1
# Pseudomonas aeruginosa [23] = experiment: Selectivity index, ratio of MIC for against IMP-4 producing Pseudomonas aeruginosa isolate 209321 to MIC for against IMP-4 producing Pseudomonas aeruginosa isolate 209321 in presence of BPL
# Pseudomonas aeruginosa [24] = experiment: Antibacterial activity against IMP-4 producing Pseudomonas aeruginosa isolate 208247 after 18 hrs by CLSI broth microdilution method; settings: isolate 208247, 18 h
# Klebsiella pneumoniae [25] = experiment: Antibacterial activity against KPC-2 producing Klebsiella pneumoniae isolate 209735 after 18 hrs in presence of BPL by CLSI broth microdilution method; settings: isolate 209735, 18 h; method in brief: as §1
# Pseudomonas aeruginosa [26] = experiment: Antibacterial activity against IMP-4 producing Pseudomonas aeruginosa isolate 212886 after 18 hrs by CLSI broth microdilution method; settings: isolate 212886, 18 h
# Escherichia coli [27] = experiment: Selectivity index, ratio of MIC for against extended-spectrum beta-lactamase producing Escherichia coli isolate 209285 to MIC for extended-spectrum beta-lactamase producing Escherichia coli isolate 209285 in presence of BPL
# Escherichia coli [28] = experiment: Antibacterial activity against Escherichia coli isolate 210737 after 18 hrs by CLSI broth microdilution method; settings: isolate 210737, 18 h
# Escherichia coli [29] = experiment: Antibacterial activity against Escherichia coli isolate 210737 after 18 hrs in presence of BPL by CLSI broth microdilution method; settings: isolate 210737, 18 h; method in brief: as §1
# Pseudomonas aeruginosa [30] = experiment: Antibacterial activity against IMP-4 producing Pseudomonas aeruginosa isolate 207272 after 18 hrs by CLSI broth microdilution method; settings: isolate 207272, 18 h
# Klebsiella pneumoniae [31] = experiment: Antibacterial activity against KPC-2 producing Klebsiella pneumoniae isolate 209632 after 18 hrs in presence of BPL by CLSI broth microdilution method; settings: isolate 209632, 18 h; method in brief: as §1
# Escherichia coli [32] = experiment: Antibacterial activity against extended-spectrum beta-lactamase producing Escherichia coli isolate 208687 after 18 hrs by CLSI broth microdilution method; settings: isolate 208687, 18 h
# Escherichia coli [33] = experiment: Antibacterial activity against extended-spectrum beta-lactamase producing Escherichia coli isolate 212648 after 18 hrs in presence of BPL by CLSI broth microdilution method; settings: isolate 212648, 18 h; method in brief: as §1
# Klebsiella pneumoniae [34] = experiment: Antibacterial activity against KPC-2 producing Klebsiella pneumoniae isolate 212423 after 18 hrs in presence of BPL by CLSI broth microdilution method; settings: isolate 212423, 18 h; method in brief: as §1
# Klebsiella pneumoniae [35] = experiment: Antibacterial activity against KPC-2 producing Klebsiella pneumoniae isolate 212232 after 18 hrs in presence of BPL by CLSI broth microdilution method; settings: isolate 212232, 18 h; method in brief: as §1
# Pseudomonas aeruginosa [36] = experiment: Antibacterial activity against IMP-4 producing Pseudomonas aeruginosa isolate 209471 after 18 hrs by CLSI broth microdilution method; settings: isolate 209471, 18 h
# Klebsiella pneumoniae [37] = experiment: Selectivity index, ratio of MIC for against KPC-2 producing Klebsiella pneumoniae isolate 209632 to MIC for against KPC-2 producing Klebsiella pneumoniae isolate 209632 in presence of BPL
# Klebsiella pneumoniae [38] = experiment: Selectivity index, ratio of MIC for against KPC-2 producing Klebsiella pneumoniae isolate 212232 to MIC for against KPC-2 producing Klebsiella pneumoniae isolate 212232 in presence of BPL
# Klebsiella pneumoniae [39] = experiment: Selectivity index, ratio of MIC for against KPC-2 producing Klebsiella pneumoniae isolate 212423 to MIC for against KPC-2 producing Klebsiella pneumoniae isolate 212423 in presence of BPL
# Klebsiella pneumoniae [40] = experiment: Selectivity index, ratio of MIC for against KPC-2 producing Klebsiella pneumoniae isolate 212229 to MIC for against KPC-2 producing Klebsiella pneumoniae isolate 212229 in presence of BPL
# Klebsiella pneumoniae [41] = experiment: Selectivity index, ratio of MIC for against KPC-2 producing Klebsiella pneumoniae isolate 209735 to MIC for against KPC-2 producing Klebsiella pneumoniae isolate 209735 in presence of BPL
structure (smiles),measurement,setting,value
C=CC1[C@H](NC(=O)/C(=N\OC(c2cc(=O)c(O)cn2O)C(C)C)c2csc(N)n2)C(=O)N1S(=O)(=O)O (some centres not stated),MIC,Klebsiella pneumoniae [1],> 64 µg/mL
same,MIC,Escherichia coli [2],> 64 µg/mL
same,MIC,Escherichia coli [3],64 µg/mL
same,MIC,Klebsiella pneumoniae [4],> 64 µg/mL
same,MIC,Klebsiella pneumoniae [5],> 64 µg/mL
same,MIC,Pseudomonas aeruginosa [6],64 µg/mL
same,Selectivity Index,Escherichia coli [7],1
same,MIC,Klebsiella pneumoniae [8],> 64 µg/mL
same,MIC,Klebsiella pneumoniae [9],> 64 µg/mL
same,MIC,Pseudomonas aeruginosa [10],64 µg/mL
same,MIC,Pseudomonas aeruginosa [11],> 64 µg/mL
same,MIC,Escherichia coli [12],> 64 µg/mL
same,Selectivity Index,Escherichia coli [13],1 - 32
same,MIC,Escherichia coli [14],2 µg/mL
same,Selectivity Index,Escherichia coli [15],1 - 32
same,MIC,Escherichia coli [16],> 64 µg/mL
same,MIC,Klebsiella pneumoniae [17],> 64 µg/mL
same,MIC,Pseudomonas aeruginosa [18],> 64 µg/mL
same,Selectivity Index,Escherichia coli [19],32
same,MIC,Pseudomonas aeruginosa [20],> 64 µg/mL
same,MIC,Pseudomonas aeruginosa [21],> 64 µg/mL
same,MIC,Escherichia coli [22],64 µg/mL
same,Selectivity Index,Pseudomonas aeruginosa [23],1
same,MIC,Pseudomonas aeruginosa [24],> 64 µg/mL
same,MIC,Klebsiella pneumoniae [25],> 64 µg/mL
same,MIC,Pseudomonas aeruginosa [26],> 64 µg/mL
same,Selectivity Index,Escherichia coli [27],1 - 32
same,MIC,Escherichia coli [28],> 64 µg/mL
same,MIC,Escherichia coli [29],> 64 µg/mL
same,MIC,Pseudomonas aeruginosa [30],> 64 µg/mL
same,MIC,Klebsiella pneumoniae [31],> 64 µg/mL
same,MIC,Escherichia coli [32],64 µg/mL
same,MIC,Escherichia coli [33],> 64 µg/mL
same,MIC,Klebsiella pneumoniae [34],> 64 µg/mL
same,MIC,Klebsiella pneumoniae [35],> 64 µg/mL
same,MIC,Pseudomonas aeruginosa [36],> 64 µg/mL
CC(C)C(O/N=C(\C(=O)NC1C(=O)N(S(=O)(=O)O)C12CCCCC2)c1csc(N)n1)c1cc(=O)c(O)cn1O (configuration not stated),MIC,Klebsiella pneumoniae [1],8 µg/mL
same,MIC,Escherichia coli [2],64 µg/mL
same,MIC,Escherichia coli [3],32 µg/mL
same,MIC,Klebsiella pneumoniae [4],16 µg/mL
same,Selectivity Index,Klebsiella pneumoniae [37],2
same,MIC,Klebsiella pneumoniae [5],8 µg/mL
same,MIC,Pseudomonas aeruginosa [6],64 µg/mL
same,Selectivity Index,Escherichia coli [7],2
same,MIC,Klebsiella pneumoniae [8],8 µg/mL
same,MIC,Klebsiella pneumoniae [9],16 µg/mL
same,Selectivity Index,Klebsiella pneumoniae [38],16
same,MIC,Pseudomonas aeruginosa [10],64 µg/mL
same,MIC,Pseudomonas aeruginosa [11],> 64 µg/mL
same,MIC,Escherichia coli [12],8 µg/mL
same,Selectivity Index,Escherichia coli [13],2 - 8
same,MIC,Escherichia coli [14],4 µg/mL
same,Selectivity Index,Escherichia coli [15],2
same,MIC,Escherichia coli [16],> 64 µg/mL
same,MIC,Klebsiella pneumoniae [17],4 µg/mL
same,MIC,Pseudomonas aeruginosa [18],> 64 µg/mL
same,Selectivity Index,Escherichia coli [19],8
same,MIC,Pseudomonas aeruginosa [20],> 64 µg/mL
same,Selectivity Index,Klebsiella pneumoniae [39],2
same,MIC,Pseudomonas aeruginosa [21],64 µg/mL
same,MIC,Escherichia coli [22],16 µg/mL
same,Selectivity Index,Pseudomonas aeruginosa [23],1
same,MIC,Pseudomonas aeruginosa [24],> 64 µg/mL
same,MIC,Klebsiella pneumoniae [25],4 µg/mL
same,Selectivity Index,Klebsiella pneumoniae [40],2
same,MIC,Pseudomonas aeruginosa [26],> 64 µg/mL
same,Selectivity Index,Escherichia coli [27],8
same,MIC,Escherichia coli [28],16 µg/mL
same,MIC,Escherichia coli [29],8 µg/mL
same,Selectivity Index,Klebsiella pneumoniae [41],4
same,MIC,Pseudomonas aeruginosa [30],> 64 µg/mL
same,MIC,Klebsiella pneumoniae [31],4 µg/mL
same,MIC,Escherichia coli [32],32 µg/mL
same,MIC,Escherichia coli [33],> 64 µg/mL
same,MIC,Klebsiella pneumoniae [34],4 µg/mL
same,MIC,Klebsiella pneumoniae [35],1 µg/mL
same,MIC,Pseudomonas aeruginosa [36],> 64 µg/mL
